According to ChEMBL document CHEMBL4052587, “Talarazines A-E: Noncytotoxic Iron(III) Chelators from an Australian Mud Dauber Wasp-Associated Fungus, Talaromyces sp. (CMB-W045)” (J Nat Prod, 2017):
Activity calls are given as the source filed them. The rule behind the calls is not given here.

Legend:
Pseudomonas aeruginosa = test: Growth inhibition of Pseudomonas aeruginosa ATCC 27853 after 24 by broth micro-dilution method; type: functional
Candida albicans = test: Growth inhibition of Candida albicans ATCC 90028 after 48 by broth micro-dilution method; type: functional
KB 3-1 = test: Cytotoxicity against human KB-3-1 cells assessed as reduction in cell viability up to 30 uM after 68 hrs by MTT assay; type: functional, cell-based
NCI-H460 = test: Cytotoxicity against human NCI-H460 cells assessed as reduction in cell viability up to 30 uM after 68 hrs by MTT assay; type: functional, cell-based
Staphylococcus aureus = test: Growth inhibition of Staphylococcus aureus ATCC 25923 after 24 by broth micro-dilution method; type: functional
Escherichia coli = test: Growth inhibition of Escherichia coli ATCC 25922 after 24 by broth micro-dilution method; type: functional
SW-620 = test: Cytotoxicity against human SW620 cells assessed as reduction in cell viability up to 30 uM after 68 hrs by MTT assay; type: functional, cell-based
[1] = Metal chelating activity of the compound assessed as fluorescence recovery of calcein-Fe3 complex formation up to 40 uM measured after overnight incubation by CAFe based fluorescence spectrophotometry
Procedure, shortened: (§1)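 Competition assay between the test chelator and a calcein–Fe(III) complex. Calcein is a fluorescent chelator with high Fe(III) affinity, and Fe(III) coordination quenches its fluorescence stoichiometrically. Relative Fe(III) affinity is inferred from the competing equilibrium, read as change in calcein fluorescence.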

[2] = Metal chelating activity of the compound assessed as fluorescence recovery of calcein-Fe3 complex formation up to 10 uM measured after overnight incubation by CAFe based fluorescence spectrophotometry; procedure, shortened: as §1

Activity [1]	Activity [2]	Compound	IC50 (Pseudomonas aeruginosa) [µM]	IC50 (Candida albicans) [µM]	Activity (KB 3-1)	Activity (NCI-H460)	IC50 (Staphylococcus aureus) [µM]	IC50 (Escherichia coli) [µM]	Activity (SW-620)
–	–	CC(=O)N[C@@H](CCCN(O)C(=O)/C=C(\C)CCO)C(=O)OCC/C(C)=C/C(=O)NCCC[C@@H]1NC(=O)[C@H](CCCN(O)C(=O)/C=C(\C)CCO)NC1=O	> 30	> 30	inactive	inactive	> 30	> 30	inactive
–	–	CC(=O)N[C@@H](CCCN(O)C(=O)/C=C(\C)CCO)C(=O)OCC/C(C)=C/C(=O)NCCC[C@@H]1NC(=O)[C@H](CCCNC(=O)/C=C(\C)CCO)NC1=O	> 30	> 30	inactive	inactive	> 30	> 30	inactive
–	–	C/C(=C\C(=O)NCCC[C@@H]1NC(=O)[C@H](CCCN(O)C(=O)/C=C(\C)CCO)NC1=O)CCO	> 30	> 30	inactive	inactive	> 30	> 30	inactive
Active	Active	C/C(=C\C(=O)N(O)CCC[C@@H]1NC(=O)[C@H](CCCN(O)C(=O)/C=C(\C)CCO)NC1=O)CCO	> 30	> 30	inactive	inactive	> 30	> 30	inactive
Active	Active	CC(=O)N[C@@H](CCCN(O)C(=O)/C=C(\C)CCO)C(=O)OCC/C(C)=C/C(=O)N(O)CCC[C@@H]1NC(=O)[C@H](CCCN(O)C(=O)/C=C(\C)CCO)NC1=O	> 30	> 30	inactive	inactive	> 30	> 30	inactive
–	–	C/C(=C\C(=O)NCCC[C@@H]1NC(=O)[C@H](CCCNC(=O)/C=C(\C)CCO)NC1=O)CCO	> 30	> 30	inactive	inactive	> 30	> 30	inactive
–	–	CC(=O)N[C@@H](CCCN(O)C(=O)/C=C(\C)CCO)C(=O)OCC/C(C)=C/C(=O)N(O)CCC[C@@H]1NC(=O)[C@H](CCCNC(=O)/C=C(\C)CCO)NC1=O	> 30	> 30	inactive	inactive	> 30	> 30	inactive
